Measurements as given in ChEMBL document CHEMBL3580629, “Diterpenoids and Triterpenoids from the Resin of Bursera microphylla and Their Cytotoxic Activity” (J Nat Prod, 2015).

Legend:
Assay type in all cases: functional, cell-based; call rule not given here
[1] = Cytotoxic activity against mouse M12.C3.F6 cells assessed as reduction in cell viability incubated for 48 hrs by MTT assay
Method in brief: (§1)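 Cells seeded at 1 × 10^4 per well and left 24 h at 37 °C, 5% CO2 to attach, then given test substances at 200 to 0.05 μM for 48 h. Substances were dissolved in DMSO and diluted in medium (0.06–2.0% DMSO in cultures). MTT (5 mg/mL stock) was added for the final 4 h, and formazan was dissolved in acidic isopropanol. Absorbance was read at 570/650 nm against vehicle (100%). IC50 came from nonlinear regression of log-normalized data, six doses in triplicate, at least three experiments.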

A549 = test: Cytotoxic activity against human A549 cells assessed as reduction in cell viability incubated for 48 hrs by MTT assay; method in brief: as §1
PC-3 = test: Cytotoxic activity against human PC3 cells assessed as reduction in cell viability incubated for 48 hrs by MTT assay; method in brief: as §1
HeLa = test: Cytotoxic activity against human HeLa cells assessed as reduction in cell viability incubated for 48 hrs by MTT assay; method in brief: as §1
RAW264.7 = test: Cytotoxic activity against mouse RAW264.7 cells assessed as reduction in cell viability incubated for 48 hrs by MTT assay; method in brief: as §1
[2] = Mus musculus, RAW264.7, 48 h, read-out: IC50

SMILES	IC50 [1]	IC50 (A549)	IC50 (PC-3; pc-3)	IC50 (HeLa)	IC50 (RAW264.7; raw264.7)	IC50 (RAW264.7; [2]) [µM]	IC50 ([1]; Mus musculus, 48 h, read-out: IC50) [µM]	IC50 (PC-3; Homo sapiens, PC-3, 48 h, read-out: IC50) [µM]
CC(C)=CCC/C(C)=C/C/C=C(\C)[C@H]1CCC2[C@@]3(C)CCC(=O)C(C)(C)C3CC[C@]21C (stereo partly specified)	Not Active	Not Active	Not Active	Not Active	Not Active			
CC(C)=CCC/C(C)=C/C/C=C(\C)[C@H]1CCC2[C@@]3(C)CC[C@H](O)C(C)(C)C3CC[C@]21C (stereo partly specified)	Not Active	Not Active	Not Active	Not Active	Not Active			
CC(=O)OC[C@H](Cc1ccc2c(c1)OCO2)[C@H](COC(C)=O)Cc1ccc2c(c1)OCO2						9.8		
COc1cc(C[C@@H]2COC[C@H]2Cc2ccc3c(c2)OCO3)cc(OC)c1OC						0.4		
COc1cc(C[C@@H](COC(C)=O)[C@H](COC(C)=O)Cc2ccc3c(c2)OCO3)cc(OC)c1OC						0.2	2.5	
CC(=O)O[C@@]1(C(C)C)C/C=C(\C)CC[C@@H]2O[C@@]2(C)CC/C=C(\C)CC1 (relative stereo)	Not Active	Not Active	Not Active	Not Active	Not Active			
COc1cccc2c1C(=O)c1c(O)c3c(c(O)c1C2=O)C[C@@](O)(C(=O)CO)C[C@@H]3O[C@H]1C[C@H](N)[C@H](O)[C@H](C)O1 [DOXORUBICIN]						0.63		3.18
